Test results from ChEMBL document CHEMBL3994610, “A Macrocyclic Agouti-Related Protein/[Nle4,DPhe7]α-Melanocyte Stimulating Hormone Chimeric Scaffold Produces Subnanomolar Melanocortin Receptor Ligands” (J Med Chem, 2017).
Square brackets hold non-standard residues; d marks the D form. Peptide text beside a SMILES is read from it. Dap = NC[C@H](N)C(=O)O

Experiments:
Mus musculus [1] = organism: Mus musculus; assay: Selectivity ratio of EC50 for mouse MC3R to EC50 for mouse MC5R
[2] = biological target: Melanocortin receptor 3 (Mus musculus) (UniProt P33033); assay: Agonist activity at mouse MC3R expressed in HEK293 cells assessed as increase in forskolin-induced cAMP accumulation at 100 uM preincubated for 2 hrs followed by biotinylated cAMP addition and subsequent incubation for 2 hrs by AlphaScreen assay relative to NDP-MSH; format: functional, cell-based
In short: (§1)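 HEK293 cells stably expressing mouse MC1R, MC3R, MC4R or MC5R, at 70-90% confluence, were detached with Versene at 37 °C and plated at 10,000 cells/well. Stimulation buffer was HBSS with 5 mM HEPES, 0.5 mM IBMX and 0.1% BSA, pH 7.4, plus anti-cAMP acceptor beads. Peptide from 10^-2 M DMSO stock was added and incubated 2 hr in the dark at room temperature. Forskolin at 10^-4 M was the reference stimulus.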

Mus musculus [3] = organism: Mus musculus; assay: Selectivity ratio of EC50 for mouse MC3R to EC50 for mouse MC1R
Mus musculus [4] = organism: Mus musculus; assay: Selectivity ratio of EC50 for mouse MC4R to EC50 for mouse MC3R
Melanocortin receptor 3 = Melanocortin receptor 3 (Mus musculus, UniProt P33033); assay: Agonist activity at mouse MC3R expressed in HEK293 cells assessed as increase in forskolin-induced cAMP accumulation preincubated for 2 hrs followed by biotinylated cAMP addition and subsequent incubation for 2 hrs by AlphaScreen assay; format: functional, cell-based; in short: as §1
Mus musculus [5] = organism: Mus musculus; assay: Selectivity ratio of EC50 for mouse MC4R to EC50 for mouse MC1R
Melanocortin receptor 5 = Melanocortin receptor 5 (Mus musculus, UniProt P41149); assay: Agonist activity at mouse MC5R expressed in HEK293 cells assessed as increase in forskolin-induced cAMP accumulation preincubated for 2 hrs followed by biotinylated cAMP addition and subsequent incubation for 2 hrs by AlphaScreen assay; format: functional, cell-based; in short: as §1
[6] = biological target: Melanocyte-stimulating hormone receptor (Mus musculus) (UniProt Q01727); assay: Agonist activity at mouse MC1R expressed in HEK293 cells assessed as increase in forskolin-induced cAMP accumulation at 100 uM preincubated for 2 hrs followed by biotinylated cAMP addition and subsequent incubation for 2 hrs by AlphaScreen assay relative to NDP-MSH; format: functional, cell-based; in short: as §1
[7] = biological target: Melanocortin receptor 4 (Mus musculus) (UniProt P56450); assay: Agonist activity at mouse MC4R expressed in HEK293 cells assessed as increase in forskolin-induced cAMP accumulation at 100 uM preincubated for 2 hrs followed by biotinylated cAMP addition and subsequent incubation for 2 hrs by AlphaScreen assay relative to NDP-MSH; format: functional, cell-based; in short: as §1
Mus musculus [8] = organism: Mus musculus; assay: Selectivity ratio of EC50 for mouse MC5R to EC50 for mouse MC1R
Mus musculus [9] = organism: Mus musculus; assay: Selectivity ratio of EC50 for mouse MC3R to EC50 for mouse MC4R
[10] = biological target: Melanocortin receptor 3 (Homo sapiens) (UniProt P41968); assay: Agonist activity at human MC3R expressed in CHO cells assessed as increase in IBMX-induced cAMP accumulation at 10 uM after 45 mins by [125I]cAMP flash plate assay relative to MT-2
[11] = biological target: Melanocortin receptor 5 (Mus musculus) (UniProt P41149); assay: Agonist activity at mouse MC5R expressed in HEK293 cells assessed as increase in forskolin-induced cAMP accumulation at 100 uM preincubated for 2 hrs followed by biotinylated cAMP addition and subsequent incubation for 2 hrs by AlphaScreen assay relative to NDP-MSH; format: functional, cell-based; in short: as §1
Sequence of Melanocortin receptor 5 (Mus musculus) (P41149 whole entry): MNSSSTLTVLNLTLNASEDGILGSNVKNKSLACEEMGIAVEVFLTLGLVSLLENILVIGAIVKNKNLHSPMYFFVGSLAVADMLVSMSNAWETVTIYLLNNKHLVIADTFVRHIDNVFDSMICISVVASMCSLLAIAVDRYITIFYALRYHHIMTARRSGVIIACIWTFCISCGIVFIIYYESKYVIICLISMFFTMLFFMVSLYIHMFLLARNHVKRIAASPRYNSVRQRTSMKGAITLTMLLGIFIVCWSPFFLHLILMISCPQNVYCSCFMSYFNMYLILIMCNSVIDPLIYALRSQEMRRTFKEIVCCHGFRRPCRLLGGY

Sequence of Melanocortin receptor 3 (P33033 whole entry): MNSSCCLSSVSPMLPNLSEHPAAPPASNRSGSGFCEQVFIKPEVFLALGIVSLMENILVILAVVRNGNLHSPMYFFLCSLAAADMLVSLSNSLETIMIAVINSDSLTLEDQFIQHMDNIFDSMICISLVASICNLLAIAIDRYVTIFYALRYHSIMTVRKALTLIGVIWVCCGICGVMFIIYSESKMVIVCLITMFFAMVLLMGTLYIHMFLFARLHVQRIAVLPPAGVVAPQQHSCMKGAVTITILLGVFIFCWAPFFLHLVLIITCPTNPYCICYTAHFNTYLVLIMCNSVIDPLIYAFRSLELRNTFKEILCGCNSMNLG
Sequence of Melanocortin receptor 3 (Mus musculus) (P33033 whole entry): as above
Sequence of Melanocyte-stimulating hormone receptor (Mus musculus) (Q01727 whole entry, looked up): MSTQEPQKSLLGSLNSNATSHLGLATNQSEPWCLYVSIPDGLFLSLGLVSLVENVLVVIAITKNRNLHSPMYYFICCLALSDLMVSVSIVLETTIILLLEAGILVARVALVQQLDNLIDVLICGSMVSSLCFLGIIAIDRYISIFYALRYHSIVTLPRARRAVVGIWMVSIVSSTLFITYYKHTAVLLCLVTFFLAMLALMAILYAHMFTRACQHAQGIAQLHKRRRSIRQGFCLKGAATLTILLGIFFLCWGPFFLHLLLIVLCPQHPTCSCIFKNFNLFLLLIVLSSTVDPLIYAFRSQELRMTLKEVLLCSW
Sequence of Melanocortin receptor 4 (Mus musculus) (P56450 whole entry): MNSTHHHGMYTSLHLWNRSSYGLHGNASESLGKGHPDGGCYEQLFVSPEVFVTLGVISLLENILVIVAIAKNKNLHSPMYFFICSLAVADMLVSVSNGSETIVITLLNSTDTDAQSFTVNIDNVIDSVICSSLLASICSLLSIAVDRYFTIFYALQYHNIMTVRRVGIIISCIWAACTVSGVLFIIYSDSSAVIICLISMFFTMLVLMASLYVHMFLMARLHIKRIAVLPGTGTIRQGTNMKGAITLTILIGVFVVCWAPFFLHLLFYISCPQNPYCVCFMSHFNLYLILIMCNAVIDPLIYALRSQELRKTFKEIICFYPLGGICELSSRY
Sequence of Melanocortin receptor 3 (Homo sapiens) (P41968 whole entry, looked up): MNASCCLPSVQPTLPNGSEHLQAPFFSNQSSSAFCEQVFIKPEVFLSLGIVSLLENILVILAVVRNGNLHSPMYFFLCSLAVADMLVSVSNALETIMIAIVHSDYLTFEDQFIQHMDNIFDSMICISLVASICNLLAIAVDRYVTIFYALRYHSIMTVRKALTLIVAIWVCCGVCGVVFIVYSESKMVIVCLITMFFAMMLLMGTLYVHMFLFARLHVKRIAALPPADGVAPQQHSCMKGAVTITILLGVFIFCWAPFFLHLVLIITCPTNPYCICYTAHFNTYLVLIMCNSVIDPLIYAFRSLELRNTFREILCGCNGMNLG
Sequence of Melanocortin receptor 5 (P41149 whole entry): as the sequence (P41149 whole entry) above

For `C[C@@H]1NC(=O)[C@H](CC(N)=O)NC(=O)[C@H](Cc2c[nH]c3ccccc23)NC(=O)[C@H](CCCNC(=N)N)NC(=O)[C@@H](Cc2ccccc2)NC(=O)[C@@H]2CCCN2C(=O)[C@H]2CCCN2C1=O` (cyclo(P[dF]RWNA[dP])), the Ratio EC50 (Mus musculus [1]) was > 1000, the Activity [2] was 55% and the Ratio EC50 (Mus musculus [3]) was > 100. The Ratio EC50 (Mus musculus [4]) was > 100.

For `N=C(N)NCCC[C@@H]1NC(=O)[C@@H](Cc2ccccc2)NC(=O)[C@@H]2CCCN2C(=O)[C@H]2CCCN2C(=O)[C@H](CN)NC(=O)[C@H](Cc2c[nH]c3ccccc23)NC1=O` (cyclo(P[dF]RW[Dap][dP])), the EC50 (Melanocortin receptor 3) was > 100 µM, the Ratio EC50 (Mus musculus [5]) was > 500 and the EC50 (Melanocortin receptor 5) was > 100 µM. For the same compound, the Activity [6] was 75%, the Activity [7] was 35% and the Ratio EC50 (Mus musculus [3]) was > 500. For the same compound, the Ratio EC50 (Mus musculus [8]) was > 500.

For `N=C(N)NCCC[C@@H]1NC(=O)[C@@H](Cc2ccccc2)NC(=O)[C@H](Cc2cnc[nH]2)NC(=O)[C@@H]2CCCN2C(=O)[C@H]2CCCN2C(=O)[C@H](CN)NC(=O)[C@H](Cc2c[nH]c3ccccc23)NC1=O` (cyclo(H[dF]RW[Dap][dP]P)), the Ratio EC50 (Mus musculus [1]) was > 100, the Activity [2] was 65% and the Ratio EC50 (Mus musculus [3]) was > 100.

Work on `C[C@@H]1NC(=O)[C@H](CC(N)=O)NC(=O)[C@H](Cc2c[nH]c3ccccc23)NC(=O)[C@H](CCCNC(=N)N)NC(=O)[C@@H](Cc2ccccc2)NC(=O)[C@H](Cc2cnc[nH]2)NC(=O)[C@@H]2CCCN2C(=O)[C@H]2CCCN2C(=O)[C@H](Cc2ccccc2)NC1=O` (cyclo(H[dF]RWNAF[dP]P)) yielded a Ratio EC50 (Mus musculus [9]) of 23.

In the case of `N=C(N)NCCC[C@@H]1NC(=O)[C@@H](Cc2ccccc2)NC(=O)[C@@H]2CCCN2C(=O)[C@H]2CCCN2C(=O)[C@H](Cc2c[nH]c3ccccc23)NC1=O` (cyclo(P[dF]RW[dP])), the EC50 (Melanocortin receptor 3) is reported as > 100 µM and the Activity [7] is reported as 50%.

With `CCCC[C@H](NC(C)=O)C(=O)N[C@H]1CC(=O)NCCCC[C@@H](C(=O)N2CCC[C@H]2C(=O)N[C@H](C(N)=O)C(C)C)NC(=O)[C@H](Cc2c[nH]c3ccccc23)NC(=O)[C@H](CCCNC(=N)N)NC(=O)[C@@H](Cc2ccccc2)NC(=O)[C@@H]2CCCN2C1=O` the Efficacy [10] was 12%.

`C[C@@H]1NC(=O)[C@H](CN)NC(=O)[C@H](Cc2c[nH]c3ccccc23)NC(=O)[C@H](CCCNC(=N)N)NC(=O)[C@@H](Cc2ccccc2)NC(=O)[C@@H]2CCCN2C(=O)[C@H]2CCCN2C(=O)[C@H](Cc2ccccc2)NC1=O` (cyclo(P[dF]RW[Dap]AF[dP])) showed an Activity [6] of 45% and an Activity [2] of 70%.

With `N=C(N)NCCC[C@@H]1NC(=O)[C@@H](Cc2ccccc2)NC(=O)[C@@H]2CCCN2C(=O)[C@H]2CCCN2C(=O)[C@H](CC(N)=O)NC(=O)[C@H](Cc2c[nH]c3ccccc23)NC1=O` (cyclo(P[dF]RWN[dP])) the EC50 (Melanocortin receptor 3) was > 100 µM, the Activity [6] was 85% and the Activity [7] was 85%. For the same compound, the Ratio EC50 (Mus musculus [3]) was > 2500 and the Activity [11] was 25%.

With `C[C@@H]1NC(=O)[C@H](CC(N)=O)NC(=O)[C@H](Cc2c[nH]c3ccccc23)NC(=O)[C@H](CCCNC(=N)N)NC(=O)[C@@H](Cc2ccccc2)NC(=O)[C@@H]2CCCN2C(=O)[C@H]2CCCN2C(=O)[C@H](Cc2ccccc2)NC1=O` (cyclo(P[dF]RWNAF[dP])) the Ratio EC50 (Mus musculus [1]) was > 1000, the Activity [2] was 45% and the Ratio EC50 (Mus musculus [3]) was > 100. For the same compound, the Ratio EC50 (Mus musculus [4]) was > 300.

With `C[C@@H]1NC(=O)[C@H](CN)NC(=O)[C@H](Cc2c[nH]c3ccccc23)NC(=O)[C@H](CCCNC(=N)N)NC(=O)[C@@H](Cc2ccccc2)NC(=O)[C@@H]2CCCN2C(=O)[C@H]2CCCN2C1=O` (cyclo(P[dF]RW[Dap]A[dP])) the Ratio EC50 (Mus musculus [1]) was > 1000, the Activity [2] was 70% and the Ratio EC50 (Mus musculus [4]) was > 300.

`C[C@@H]1NC(=O)[C@H](CN)NC(=O)[C@H](Cc2c[nH]c3ccccc23)NC(=O)[C@H](CCCNC(=N)N)NC(=O)[C@@H](Cc2ccccc2)NC(=O)[C@H](Cc2cnc[nH]2)NC(=O)[C@@H]2CCCN2C(=O)[C@H]2CCCN2C1=O` (cyclo(H[dF]RW[Dap]A[dP]P)) was tested, and the Ratio EC50 (Mus musculus [9]) was 25 and the Ratio EC50 (Mus musculus [1]) was > 100.

`N=C(N)NCCC[C@@H]1NC(=O)[C@@H](Cc2ccccc2)NC(=O)[C@H](Cc2cnc[nH]2)NC(=O)[C@@H]2CCCN2C(=O)[C@H]2CCCN2C(=O)[C@H](Cc2c[nH]c3ccccc23)NC1=O` (cyclo(H[dF]RW[dP]P)) was tested, and the Activity [2] was 60% and the Activity [7] was 65%.
